In ChEMBL document CHEMBL4699564, “Hit-to-lead optimization and discovery of a potent, and orally bioavailable G protein coupled receptor kinase 2 (GRK2) inhibitor” (Bioorg Med Chem Lett, 2020):
Blank lines part the entries; values can stand above or below the compound they belong to.

Assays:
Rhodopsin kinase GRK1 [1] = target: T1, Rhodopsin kinase GRK1 (Homo sapiens, UniProt Q15835); assay: Binding affinity to GRK1 (unknown origin) by Thermofluor thermal shift assay
T1 sequence (Q15835 whole entry): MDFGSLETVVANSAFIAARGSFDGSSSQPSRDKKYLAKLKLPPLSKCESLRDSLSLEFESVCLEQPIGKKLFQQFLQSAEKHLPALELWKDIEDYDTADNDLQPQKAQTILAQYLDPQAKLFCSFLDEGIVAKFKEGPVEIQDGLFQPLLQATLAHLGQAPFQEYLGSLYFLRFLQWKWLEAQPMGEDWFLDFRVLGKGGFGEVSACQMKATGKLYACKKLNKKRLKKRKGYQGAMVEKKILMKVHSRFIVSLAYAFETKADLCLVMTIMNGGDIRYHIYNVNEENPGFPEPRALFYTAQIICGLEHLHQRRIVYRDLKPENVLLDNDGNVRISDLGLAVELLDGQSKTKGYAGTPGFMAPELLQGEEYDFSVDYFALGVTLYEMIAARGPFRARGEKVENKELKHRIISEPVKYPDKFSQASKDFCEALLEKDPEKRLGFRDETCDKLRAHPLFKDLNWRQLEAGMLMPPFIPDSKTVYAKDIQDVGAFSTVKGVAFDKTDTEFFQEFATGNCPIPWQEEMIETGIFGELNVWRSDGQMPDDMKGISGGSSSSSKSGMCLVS

[2] = target: T2, G protein-coupled receptor kinase 5 (Homo sapiens, UniProt P34947); assay: Binding affinity to GRK5 (unknown origin) by Thermofluor thermal shift assay
[3] = target: RAC-alpha serine/threonine-protein kinase (Homo sapiens, UniProt P31749); assay: Inhibition of human PKBalpha
[4] = target: Protein kinase C alpha type (Homo sapiens, UniProt P17252); assay: Inhibition of human PKCalpha
[5] = Apparent permeability across apical to basal side in MDCK-MDR1 cells; format: ADME, cell-based, Canis lupus familiaris; conditions: dog
Rhodopsin kinase GRK1 [6] = target: T1, Rhodopsin kinase GRK1; assay: Inhibition of human GRK1
[7] = target: T2, G protein-coupled receptor kinase 5; assay: Inhibition of human GRK5
[8] = target: G protein-coupled receptor kinase 6 (Homo sapiens, UniProt P43250); assay: Inhibition of human GRK6
Rhodopsin kinase GRK7 = target: T3, Rhodopsin kinase GRK7 (Homo sapiens, UniProt Q8WTQ7); assay: Inhibition of human GRK7
T3 sequence (Q8WTQ7 whole entry): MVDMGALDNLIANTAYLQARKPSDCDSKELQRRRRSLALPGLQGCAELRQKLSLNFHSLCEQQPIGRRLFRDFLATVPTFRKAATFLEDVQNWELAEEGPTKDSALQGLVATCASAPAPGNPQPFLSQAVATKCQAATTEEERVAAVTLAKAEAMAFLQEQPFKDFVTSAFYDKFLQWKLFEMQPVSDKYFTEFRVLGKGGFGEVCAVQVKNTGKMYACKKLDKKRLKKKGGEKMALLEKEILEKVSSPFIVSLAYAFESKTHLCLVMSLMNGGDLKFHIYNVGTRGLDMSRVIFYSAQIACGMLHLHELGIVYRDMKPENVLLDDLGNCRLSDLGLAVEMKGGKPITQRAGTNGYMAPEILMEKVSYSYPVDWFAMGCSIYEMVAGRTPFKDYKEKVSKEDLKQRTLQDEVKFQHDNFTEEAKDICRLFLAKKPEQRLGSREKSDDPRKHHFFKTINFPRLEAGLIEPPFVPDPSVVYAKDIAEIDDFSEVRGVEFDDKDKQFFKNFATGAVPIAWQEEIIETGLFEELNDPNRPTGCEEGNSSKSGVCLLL

[9] = Inhibition of protein kinase A (unknown origin); set-up: species or system Homo sapiens
[10] = target: Protein kinase C beta type (Homo sapiens, UniProt P05771); assay: Inhibition of human PKCbeta1
[11] = target: Calcium/calmodulin-dependent protein kinase type II subunit beta (Homo sapiens, UniProt Q13554); assay: Inhibition of human CaMK2beta
[12] = target: Rho-associated protein kinase 1 (Homo sapiens, UniProt Q13464); assay: Inhibition of human ROCK1
Aurora kinase A = target: T4, Aurora kinase A (Homo sapiens, UniProt O14965); assay: Inhibition of human Aurora A
T4 sequence (O14965 whole entry): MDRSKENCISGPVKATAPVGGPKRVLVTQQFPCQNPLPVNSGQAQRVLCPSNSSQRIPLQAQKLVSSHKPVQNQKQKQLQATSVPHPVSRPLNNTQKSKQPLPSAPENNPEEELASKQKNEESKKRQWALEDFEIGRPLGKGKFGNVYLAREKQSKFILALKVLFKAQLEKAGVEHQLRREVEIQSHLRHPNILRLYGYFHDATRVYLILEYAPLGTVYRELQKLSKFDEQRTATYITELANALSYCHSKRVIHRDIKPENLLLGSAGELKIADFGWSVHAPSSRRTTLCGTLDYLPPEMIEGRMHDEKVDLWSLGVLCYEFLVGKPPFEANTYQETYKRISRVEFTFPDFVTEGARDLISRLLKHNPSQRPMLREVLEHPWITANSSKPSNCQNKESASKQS

[13] = target: Ribosomal protein S6 kinase alpha-1 (Homo sapiens, UniProt Q15418); assay: Inhibition of RSK1 (unknown origin)
[14] = Plasma clearance in C57BL mouse at 2 mg/kg, iv or 10 mg/kg, po administered as single dose; format: ADME, organism-based
Summary of the method: (§1)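 C57BL mice given a single dose, 2 mg/kg i.v. or 10 mg/kg p.o., both formulated in 20% HPbCD. Plasma concentration–time profiles gave clearance, Vdss, terminal half-lives, Cmax, tmax, oral AUC and bioavailability.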

[15] = Volume of distribution at steady state in C57BL mouse at 2 mg/kg, iv or 10 mg/kg, po administered as single dose; format: ADME, organism-based; conditions: in vivo, read-out: Vdss; summary of the method: as §1
[16] = Half life in C57BL mouse at 2 mg/kg, iv administered as single dose; format: ADME, organism-based; conditions: in vivo; summary of the method: as §1
[17] = Half life in C57BL mouse at 10 mg/kg, po administered as single dose; format: ADME, organism-based; conditions: in vivo; summary of the method: as §1
[18] = Cmax in C57BL mouse at 2 mg/kg, iv or 10 mg/kg, po administered as single dose; format: ADME, organism-based; set-up: dose 10 mg/kg; conditions: in vivo; summary of the method: as §1
[19] = Tmax in C57BL mouse at 2 mg/kg, iv or 10 mg/kg, po administered as single dose; format: ADME, organism-based; conditions: in vivo; summary of the method: as §1
[20] = Oral bioavailability in C57BL mouse at 10 mg/kg administered as single dose; format: ADME, organism-based; conditions: in vivo; summary of the method: as §1

T2 sequence (P34947 whole entry): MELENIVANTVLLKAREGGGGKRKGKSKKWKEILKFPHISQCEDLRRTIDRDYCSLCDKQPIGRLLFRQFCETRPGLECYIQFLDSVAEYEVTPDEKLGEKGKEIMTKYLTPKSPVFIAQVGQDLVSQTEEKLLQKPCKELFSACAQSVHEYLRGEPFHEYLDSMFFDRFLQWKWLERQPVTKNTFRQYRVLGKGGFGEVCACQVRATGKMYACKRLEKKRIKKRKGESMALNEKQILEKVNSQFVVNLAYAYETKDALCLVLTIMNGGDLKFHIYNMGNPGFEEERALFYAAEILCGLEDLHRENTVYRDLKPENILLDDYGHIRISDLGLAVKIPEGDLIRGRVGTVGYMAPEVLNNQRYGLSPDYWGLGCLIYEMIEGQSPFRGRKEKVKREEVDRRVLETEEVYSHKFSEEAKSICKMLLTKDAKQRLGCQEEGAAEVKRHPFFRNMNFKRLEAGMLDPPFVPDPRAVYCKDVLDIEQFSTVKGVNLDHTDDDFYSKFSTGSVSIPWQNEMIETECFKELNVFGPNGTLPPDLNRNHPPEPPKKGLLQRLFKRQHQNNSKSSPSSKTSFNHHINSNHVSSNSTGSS
Chain of RAC-alpha serine/threonine-protein kinase (P31749 whole entry): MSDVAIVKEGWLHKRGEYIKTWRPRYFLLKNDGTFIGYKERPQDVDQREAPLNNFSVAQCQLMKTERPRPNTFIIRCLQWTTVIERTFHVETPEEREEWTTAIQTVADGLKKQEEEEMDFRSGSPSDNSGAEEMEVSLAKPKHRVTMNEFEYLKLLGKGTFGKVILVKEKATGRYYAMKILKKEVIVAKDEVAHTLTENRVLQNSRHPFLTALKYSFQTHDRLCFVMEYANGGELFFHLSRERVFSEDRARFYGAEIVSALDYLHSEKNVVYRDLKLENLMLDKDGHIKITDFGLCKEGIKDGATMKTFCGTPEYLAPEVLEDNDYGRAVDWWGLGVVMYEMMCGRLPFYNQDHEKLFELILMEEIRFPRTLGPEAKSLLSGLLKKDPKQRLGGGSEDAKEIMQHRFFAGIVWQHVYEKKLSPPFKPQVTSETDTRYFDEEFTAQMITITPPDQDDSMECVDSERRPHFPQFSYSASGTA
Chain of Calcium/calmodulin-dependent protein kinase type II subunit beta (Q13554 whole entry): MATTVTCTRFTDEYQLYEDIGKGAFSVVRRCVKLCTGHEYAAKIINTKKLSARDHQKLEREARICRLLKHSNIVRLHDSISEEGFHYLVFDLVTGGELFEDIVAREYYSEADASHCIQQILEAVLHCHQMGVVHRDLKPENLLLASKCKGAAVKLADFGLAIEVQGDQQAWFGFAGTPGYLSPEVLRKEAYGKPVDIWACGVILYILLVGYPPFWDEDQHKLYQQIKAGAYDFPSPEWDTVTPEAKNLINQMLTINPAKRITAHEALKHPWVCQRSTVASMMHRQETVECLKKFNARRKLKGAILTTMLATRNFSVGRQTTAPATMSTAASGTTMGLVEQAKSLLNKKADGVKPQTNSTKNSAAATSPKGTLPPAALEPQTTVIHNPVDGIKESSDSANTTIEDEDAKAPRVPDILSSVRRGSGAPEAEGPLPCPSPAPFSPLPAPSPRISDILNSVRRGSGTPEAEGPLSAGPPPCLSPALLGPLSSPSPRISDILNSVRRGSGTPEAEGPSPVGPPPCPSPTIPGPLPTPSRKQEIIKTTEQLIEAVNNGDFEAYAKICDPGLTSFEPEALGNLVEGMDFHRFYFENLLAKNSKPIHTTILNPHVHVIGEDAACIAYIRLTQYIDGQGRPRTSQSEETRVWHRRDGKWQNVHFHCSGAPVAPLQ
Chain of Protein kinase C beta type (P05771 whole entry): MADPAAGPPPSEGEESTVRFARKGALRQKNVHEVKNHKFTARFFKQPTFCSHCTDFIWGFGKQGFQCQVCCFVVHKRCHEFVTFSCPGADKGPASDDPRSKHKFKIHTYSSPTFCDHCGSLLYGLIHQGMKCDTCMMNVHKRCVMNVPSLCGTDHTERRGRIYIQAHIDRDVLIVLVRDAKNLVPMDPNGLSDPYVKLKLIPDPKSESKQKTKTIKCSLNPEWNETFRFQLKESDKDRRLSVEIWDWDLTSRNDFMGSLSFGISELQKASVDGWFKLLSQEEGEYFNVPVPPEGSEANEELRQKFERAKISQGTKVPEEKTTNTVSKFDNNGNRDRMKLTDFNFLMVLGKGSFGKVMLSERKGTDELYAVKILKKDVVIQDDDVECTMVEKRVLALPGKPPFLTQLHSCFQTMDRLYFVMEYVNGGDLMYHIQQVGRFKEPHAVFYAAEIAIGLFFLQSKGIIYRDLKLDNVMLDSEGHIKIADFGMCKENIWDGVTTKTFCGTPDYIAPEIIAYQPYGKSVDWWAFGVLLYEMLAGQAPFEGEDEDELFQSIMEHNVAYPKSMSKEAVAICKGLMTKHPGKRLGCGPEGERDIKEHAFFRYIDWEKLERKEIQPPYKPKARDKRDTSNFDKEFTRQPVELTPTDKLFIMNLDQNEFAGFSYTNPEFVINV
Chain of Ribosomal protein S6 kinase alpha-1 (Q15418 whole entry): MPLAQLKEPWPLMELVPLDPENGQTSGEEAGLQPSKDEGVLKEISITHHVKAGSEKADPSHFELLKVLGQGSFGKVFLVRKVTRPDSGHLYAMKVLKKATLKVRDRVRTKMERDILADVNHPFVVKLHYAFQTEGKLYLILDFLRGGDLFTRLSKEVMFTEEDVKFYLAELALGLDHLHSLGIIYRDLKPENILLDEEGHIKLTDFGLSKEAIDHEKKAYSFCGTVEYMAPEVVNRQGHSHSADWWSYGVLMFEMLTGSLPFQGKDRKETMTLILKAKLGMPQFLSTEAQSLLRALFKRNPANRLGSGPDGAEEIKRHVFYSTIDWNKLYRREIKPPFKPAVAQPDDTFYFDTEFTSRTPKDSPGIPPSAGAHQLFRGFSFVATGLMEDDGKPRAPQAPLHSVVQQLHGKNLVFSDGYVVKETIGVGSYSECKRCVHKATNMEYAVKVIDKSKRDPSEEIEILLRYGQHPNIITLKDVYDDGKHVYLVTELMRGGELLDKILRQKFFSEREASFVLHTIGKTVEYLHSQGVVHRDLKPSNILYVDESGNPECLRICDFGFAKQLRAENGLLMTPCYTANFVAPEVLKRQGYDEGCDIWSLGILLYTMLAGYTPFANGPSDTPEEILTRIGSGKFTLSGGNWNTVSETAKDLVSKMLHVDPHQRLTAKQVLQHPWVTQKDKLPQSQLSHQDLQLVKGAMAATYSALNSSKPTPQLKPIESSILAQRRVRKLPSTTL
Chain of Rho-associated protein kinase 1 (Q13464 whole entry): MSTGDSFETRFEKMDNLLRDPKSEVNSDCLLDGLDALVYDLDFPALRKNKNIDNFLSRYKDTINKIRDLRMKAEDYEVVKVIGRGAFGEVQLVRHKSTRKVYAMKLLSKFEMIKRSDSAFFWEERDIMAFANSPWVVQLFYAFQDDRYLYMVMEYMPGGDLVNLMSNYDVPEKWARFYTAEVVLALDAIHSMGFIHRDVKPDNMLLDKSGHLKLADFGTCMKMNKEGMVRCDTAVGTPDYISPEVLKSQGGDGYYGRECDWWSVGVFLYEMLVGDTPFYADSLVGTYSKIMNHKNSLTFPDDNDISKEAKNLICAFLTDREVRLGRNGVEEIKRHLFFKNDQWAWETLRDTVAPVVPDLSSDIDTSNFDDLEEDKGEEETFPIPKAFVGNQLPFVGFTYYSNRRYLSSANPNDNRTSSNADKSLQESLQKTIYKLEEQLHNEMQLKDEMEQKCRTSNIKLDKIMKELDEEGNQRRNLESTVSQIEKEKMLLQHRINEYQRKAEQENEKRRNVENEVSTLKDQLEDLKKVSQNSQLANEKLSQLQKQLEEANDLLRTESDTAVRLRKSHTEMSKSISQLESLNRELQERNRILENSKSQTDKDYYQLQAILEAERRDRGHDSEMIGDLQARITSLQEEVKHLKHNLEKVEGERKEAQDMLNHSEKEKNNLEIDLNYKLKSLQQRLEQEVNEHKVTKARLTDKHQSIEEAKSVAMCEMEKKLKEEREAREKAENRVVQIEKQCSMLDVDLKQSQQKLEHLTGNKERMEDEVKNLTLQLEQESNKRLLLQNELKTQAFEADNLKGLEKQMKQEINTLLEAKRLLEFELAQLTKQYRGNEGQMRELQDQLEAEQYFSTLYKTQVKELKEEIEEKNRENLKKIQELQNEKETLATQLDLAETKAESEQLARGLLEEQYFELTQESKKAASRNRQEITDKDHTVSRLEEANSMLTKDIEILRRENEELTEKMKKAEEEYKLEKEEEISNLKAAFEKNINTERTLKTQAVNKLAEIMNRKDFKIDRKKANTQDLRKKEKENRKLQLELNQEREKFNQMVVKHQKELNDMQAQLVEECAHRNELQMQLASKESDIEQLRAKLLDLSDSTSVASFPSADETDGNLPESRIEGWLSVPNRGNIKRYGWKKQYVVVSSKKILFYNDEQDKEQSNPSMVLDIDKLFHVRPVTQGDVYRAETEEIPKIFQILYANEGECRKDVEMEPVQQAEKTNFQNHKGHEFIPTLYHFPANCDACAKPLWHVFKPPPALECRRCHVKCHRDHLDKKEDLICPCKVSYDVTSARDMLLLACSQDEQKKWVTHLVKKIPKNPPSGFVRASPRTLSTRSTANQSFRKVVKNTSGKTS
Chain of G protein-coupled receptor kinase 6 (P43250 whole entry): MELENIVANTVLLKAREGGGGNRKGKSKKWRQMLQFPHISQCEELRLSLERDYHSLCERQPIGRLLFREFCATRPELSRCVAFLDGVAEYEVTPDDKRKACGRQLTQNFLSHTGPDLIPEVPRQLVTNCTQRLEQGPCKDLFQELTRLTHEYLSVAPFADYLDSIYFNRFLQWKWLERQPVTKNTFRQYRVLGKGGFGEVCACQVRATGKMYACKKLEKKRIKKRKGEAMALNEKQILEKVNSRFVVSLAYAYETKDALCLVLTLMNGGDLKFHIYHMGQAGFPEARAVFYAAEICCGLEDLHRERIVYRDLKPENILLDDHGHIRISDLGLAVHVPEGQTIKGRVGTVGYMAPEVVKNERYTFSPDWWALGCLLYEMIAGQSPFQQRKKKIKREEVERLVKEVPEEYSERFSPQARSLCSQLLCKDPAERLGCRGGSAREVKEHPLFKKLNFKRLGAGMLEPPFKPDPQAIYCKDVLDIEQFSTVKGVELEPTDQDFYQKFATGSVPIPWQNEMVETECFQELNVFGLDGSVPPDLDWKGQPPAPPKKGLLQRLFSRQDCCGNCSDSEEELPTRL

SMILES: COc1cccc(Cn2ncc3ccc(-c4cn[nH]c4)cc3c2=O)c1
IC50 [3]: > 10 µM
IC50 [4]: > 10 µM
Papp A→B [5]: 53.2 ×10⁻⁶ cm/s
IC50 (Rhodopsin kinase GRK1 [6]): > 10 µM
IC50 [7]: > 10 µM
IC50 [8]: > 10 µM
IC50 (Rhodopsin kinase GRK7): > 10 µM
IC50 [9]: 4.88 µM
IC50 [10]: > 10 µM
IC50 [11]: > 10 µM
IC50 [12]: 1.27 µM
IC50 (Aurora kinase A): 0.137 µM
IC50 [13]: 3.15 µM
clearance [14]: 29.1 mL/min/kg
Vd [15]: 2.01 L/kg
half-life [16]: 1.01 h
half-life [17]: 2.41 h
Cmax [18]: 4.96 µM
Tmax [19]: 0.83 h
bioavailability [20]: 65.3%

SMILES: O=C(NCc1c(F)cccc1F)c1cccc(Cn2cnc3ccc(-c4cn[nH]c4)cc3c2=O)c1
Papp A→B [5]: 0.85 ×10⁻⁶ cm/s

SMILES: COc1cc(Cn2cnc3ccc(-c4cn[nH]c4)cc3c2=O)ccc1F
Papp A→B [5]: 10.1 ×10⁻⁶ cm/s

SMILES: O=c1c2cc(-c3cn[nH]c3)ccc2ncn1Cc1cccc(Oc2ccc(F)cc2)c1
Papp A→B [5]: 7.73 ×10⁻⁶ cm/s

SMILES: O=C(NCc1ccc(F)cc1)c1cccc(Cn2cnc3ccc(-c4cn[nH]c4)cc3c2=O)c1
Papp A→B [5]: 0.57 ×10⁻⁶ cm/s

SMILES: COc1cccc([C@@H](C)n2cnc3ccc(-c4cn[nH]c4)cc3c2=O)c1
Papp A→B [5]: 37.8 ×10⁻⁶ cm/s

SMILES: COc1ccc(Cn2cnc3ccc(-c4cn[nH]c4)cc3c2=O)cc1F
Papp A→B [5]: 12.3 ×10⁻⁶ cm/s

SMILES: O=C(Nc1ccc(F)cc1)c1cccc(Cn2cnc3ccc(-c4cn[nH]c4)cc3c2=O)c1
Papp A→B [5]: 0.44 ×10⁻⁶ cm/s

SMILES: O=C(NCc1c(F)cccc1F)c1ccc(Cn2cnc3ccc(-c4cn[nH]c4)cc3c2=O)cc1
Papp A→B [5]: 0.66 ×10⁻⁶ cm/s

SMILES: CNCCC(c1cccc(OC)c1)n1cnc2ccc(-c3cn[nH]c3)cc2c1=O (racemic)
Papp A→B [5]: < 0.34 ×10⁻⁶ cm/s

Second part, the compound after the results:

Kd (Rhodopsin kinase GRK1 [1]): 14.5 µM
Kd [2]: 34.3 µM
SMILES: O=c1c2cc(-c3cn[nH]c3)ccc2ncn1Cc1ccccc1

Kd (Rhodopsin kinase GRK1 [1]): > 83.3 µM
Kd [2]: > 83.3 µM
SMILES: O=c1c2cc(-c3ccncc3)ccc2ncn1Cc1ccccc1

IC50 [3]: 1.45 µM
IC50 [4]: > 10 µM
Papp A→B [5]: 20.6 ×10⁻⁶ cm/s
IC50 (Rhodopsin kinase GRK1 [6]): > 10 µM
IC50 [7]: 4.5 µM
IC50 [8]: 3.27 µM
IC50 (Rhodopsin kinase GRK7): 9.14 µM
IC50 [9]: 0.855 µM
IC50 [10]: 9.07 µM
IC50 [11]: 3.85 µM
IC50 [12]: 0.246 µM
IC50 (Aurora kinase A): 0.011 µM
IC50 [13]: 0.483 µM
SMILES: COc1cccc(Cn2cnc3ccc(-c4cn[nH]c4)cc3c2=O)c1

Kd (Rhodopsin kinase GRK1 [1]): > 83.3 µM
Kd [2]: > 83.3 µM
SMILES: O=c1c2cc(-c3cncnc3)ccc2ncn1Cc1ccccc1

Papp A→B [5]: 24.2 ×10⁻⁶ cm/s
SMILES: O=c1c2cc(-c3cn[nH]c3)ccc2ncn1Cc1cccc(OC(F)F)c1

Kd (Rhodopsin kinase GRK1 [1]): 47.6 µM
Kd [2]: > 83.3 µM
SMILES: O=c1c2ccc(-c3cn[nH]c3)cc2ncn1Cc1ccccc1

Kd (Rhodopsin kinase GRK1 [1]): > 83.3 µM
Kd [2]: > 83.3 µM
SMILES: O=c1c2cc(-c3ccn[nH]3)ccc2ncn1Cc1ccccc1
